Experimental data as given in PMC2861555 (International journal of radiation biology, 2009).
Read-outs that look alike come from different tables or passages of the source. Marks after values point to notes of the source that are not given here.

Columns and labels:
rats = settings: ref Bergeron et al., cited from earlier work
[1] = assay type: in vivo, rat; settings: for Bile/Urine (%): bile share of U excretion / Bile/Urine (%): urine share of U excretion / % Administered Dose Excreted: 24 h; for Reduction (%) of renal uranium vs control / reduction of bone actinide content vs control: 24 h post-metal; for % Administered Dose Excreted: bile + urine; for Renal Conc.: kidneys removed 24 h post-metal; for Kidney U Conc. / Liver U Conc. / Lung U Conc. / Spleen U Conc. / Bone (femur) U Conc.: tissue 24 h post-metal; for Bone (femur) U Conc.: bone + bone marrow; for reduction of bone actinide content vs control: femur
[2] = assay type: in vivo, rat; settings: for administered uranium excreted (bile + urine): 24 h collection
Outline: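 Bile duct-cannulated rats got uranium 1 mg U kg−1 s.c., then were housed singly in metabolic cages. A single s.c. 300 µmol kg−1 dose of test compound followed at 1, 2 or 4 h post-uranium. Bile and urine were collected for 24 h. Uranium was measured by ICP-MS, triplicate runs averaged. Data are mean ± SEM; one-tailed t-test assuming unequal variances, p<0.05.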

[3] = Multiple dose chelator administration in non-bile duct-cannulated; assay type: in vivo, rat; settings: for % Administered Dose Excreted / Total U Excretion: urine + feces
Outline: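 Intact rats got uranyl acetate 1 mg U kg−1 s.c. (left flank), then test compound or DTPA 300 µmol kg−1 s.c. (right flank) immediately and at 24-h intervals (4 doses). Rats were caged singly with chow and water ad libitum. Urine and feces were collected every 24 h. Kidneys and other tissues were taken 24 h after the last dose. Uranium was measured by ICP-MS in triplicate; data are mean ± SEM.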

[4] = primates, dose 63.3 µmol kg^−1 day^−1; ref Bergeron et al., 2006b; cited from earlier work
[5] = single dose 300 µmol kg^−1 s.c.
[6] = single 300 µmol kg^−1 s.c. dose given 1 h post-uranium
[7] = single 300 µmol kg^−1 s.c. dose given 2 h post-uranium
[8] = single 300 µmol kg^−1 s.c. dose given 4 h post-uranium
[9] = 24 h after last of 4 daily s.c. doses of 300 µmol kg^−1
[10] = Day 1, 300 µmol kg^−1 s.c. daily x 4
[11] = Day 2, 300 µmol kg^−1 s.c. daily x 4
[12] = Day 3, 300 µmol kg^−1 s.c. daily x 4
[13] = Day 4, 300 µmol kg^−1 s.c. daily x 4

**Q.** For `COCCOCCOCCOc1cccc(C2=N[C@@](C)(C(=O)O)CS2)c1O` [compound 10, (S)-4,5-dihydro-2-[2-hydroxy-3-(3,6,9-trioxadecyloxy)phenyl]-4-methyl-4-thiazolecarboxylic acid], which nephrotoxicity (rats; 2008) is on record?
**A.** did not present with any nephrotoxicity

**Q.** And the “Bile/Urine (%): bile share of U excretion” value ([1]; single dose 150 µmol kg^−1 SC)?
**A.** 55%

**Q.** What about the “Bile/Urine (%): urine share of U excretion” value ([1]; single dose 150 µmol kg^−1 SC) of the same compound?
**A.** 45%

**Q.** What about the “Reduction (%) of renal uranium vs control” value (shortened to “Reduction (%)”) ([1]; single dose 150 µmol kg^−1 SC) of the same compound?
**A.** 61%

**Q.** What about the “% Administered Dose Excreted” value ([1]; single dose 150 µmol kg^−1 SC) of the same compound?
**A.** 31.6%

**Q.** And the “Renal Conc.” value ([1]; single dose 150 µmol kg^−1 SC)?
**A.** 33 ± 8 ^b µg g^−1

**Q.** What about the “Kidney U Conc.” value ([1]; single dose 150 µmol kg^−1 SC) of the same compound?
**A.** 33 ± 8 ^b µg g^−1

**Q.** And the “Liver U Conc.” value ([1]; single dose 150 µmol kg^−1 SC)?
**A.** 1.2 ± 0.6 ^c µg g^−1

**Q.** What about the “Lung U Conc.” value ([1]; single dose 150 µmol kg^−1 SC) of the same compound?
**A.** 0.09 ± 0.02 ^b µg g^−1

**Q.** What about the “Spleen U Conc.” value ([1]; single dose 150 µmol kg^−1 SC) of the same compound?
**A.** 0.21 ± 0.01 ^c µg g^−1

**Q.** What about the “Bone (femur) U Conc.” value ([1]; single dose 150 µmol kg^−1 SC) of the same compound?
**A.** 3.4 ± 0.1 µg/g

**Q.** What about the “Reduction (%)” value ([1]; single dose 300 µmol kg^−1 PO) of the same compound?
**A.** 62%

**Q.** What about the “% Administered Dose Excreted” value ([1]; single dose 300 µmol kg^−1 PO) of the same compound?
**A.** 25.7%

**Q.** And the “Renal Conc.” value ([1]; single dose 300 µmol kg^−1 PO)?
**A.** 32 ± 20 ^b µg g^−1

**Q.** And the “Kidney U Conc.” value ([1]; single dose 300 µmol kg^−1 PO)?
**A.** 32 ± 20 ^b µg g^−1

**Q.** What about the “Liver U Conc.” value ([1]; single dose 300 µmol kg^−1 PO) of the same compound?
**A.** 0.7 ± 0.4 ^c µg g^−1

**Q.** What about the “Lung U Conc.” value ([1]; single dose 300 µmol kg^−1 PO) of the same compound?
**A.** 0.13 ± 0.04 µg/g

**Q.** What about the “Spleen U Conc.” value ([1]; single dose 300 µmol kg^−1 PO) of the same compound?
**A.** 0.16 ± 0.05 µg/g

**Q.** And the “Bone (femur) U Conc.” value ([1]; single dose 300 µmol kg^−1 PO)?
**A.** 3.1 ± 1.1 µg/g

**Q.** And the “Bile/Urine (%): bile share of U excretion” value ([1]; single dose 300 µmol kg^−1 SC)?
**A.** 79%

**Q.** What about the “Bile/Urine (%): urine share of U excretion” value ([1]; single dose 300 µmol kg^−1 SC) of the same compound?
**A.** 21%

**Q.** What about the “Reduction (%)” value ([1]; single dose 300 µmol kg^−1 SC) of the same compound?
**A.** 85%

**Q.** And the “% Administered Dose Excreted” value ([1]; single dose 300 µmol kg^−1 SC)?
**A.** 31.4%

**Q.** And the “Renal Conc.” value ([1]; single dose 300 µmol kg^−1 SC)?
**A.** 13 ± 6 ^b µg g^−1

**Q.** And the “Kidney U Conc.” value ([1]; single dose 300 µmol kg^−1 SC)?
**A.** 13 ± 6 ^b µg g^−1

**Q.** What about the “Liver U Conc.” value ([1]; single dose 300 µmol kg^−1 SC) of the same compound?
**A.** 0.8 ± 0.2 ^c µg g^−1

**Q.** And the “Lung U Conc.” value ([1]; single dose 300 µmol kg^−1 SC)?
**A.** 0.08 ± 0.02 ^b µg g^−1

**Q.** What about the “Spleen U Conc.” value ([1]; single dose 300 µmol kg^−1 SC) of the same compound?
**A.** 0.18 ± 0.03 µg/g

**Q.** What about the “Bone (femur) U Conc.” value ([1]; single dose 300 µmol kg^−1 SC) of the same compound?
**A.** 2.3 ± 0.6 ^b µg g^−1

**Q.** What about the “reduction of bone actinide content vs control” value [1, 5] of the same compound?
**A.** 36%

**Q.** What does the source list for `COCCOCCOCCOc1ccc(C2=N[C@@](C)(C(=O)O)CS2)c(O)c1` [compound 9, (S)-4,5-dihydro-2-[2-hydroxy-4-(3,6,9-trioxadecyloxy)phenyl]-4-methyl-4-thiazolecarboxylic acid]?
**A.** reduction in renal uranium content vs control [2, 6]: 74%; administered uranium excreted (bile + urine) [2, 6]: 34.6%; reduction in renal uranium content vs control [2, 7]: 68%; administered uranium excreted (bile + urine) [2, 7]: 28.5%; reduction in renal uranium content vs control [2, 8]: 35%; administered uranium excreted (bile + urine) [2, 8]: 28.6%; Reduction (%) of renal uranium vs control [3, 9]: 62%; Renal Conc. [3, 9]: 12 ± 2 ^c µg g^−1; Fecal U Excretion [3, 10]: 478 ± 181 µg/kg; Urine U Excretion ([3]; Day 1, 300 µmol kg^−1 s.c. daily x 4, first dose immediately post-U): 205 ± 27 µg/kg; % Administered Dose Excreted [3, 10]: 68.3%; Total U Excretion [3, 10]: 683 ± 161 ^d µg kg^−1; Fecal U Excretion [3, 11]: 116 ± 46 µg/kg; Urine U Excretion [3, 11]: 39 ± 5 µg/kg; % Administered Dose Excreted [3, 11]: 15.5%; Total U Excretion [3, 11]: 155 ± 48 ^d µg kg^−1; Fecal U Excretion [3, 12]: 33 ± 4 µg/kg; Urine U Excretion [3, 12]: 23 ± 4 µg/kg; % Administered Dose Excreted [3, 12]: 5.6%; Total U Excretion [3, 12]: 56 ± 7 µg/kg; Fecal U Excretion [3, 13]: 25 ± 2 µg/kg; Urine U Excretion [3, 13]: 11 ± 1 µg/kg; % Administered Dose Excreted [3, 13]: 3.6%; Total U Excretion [3, 13]: 36 ± 1 µg/kg; administered dose of uranium excreted at the end of four days (urine + feces) ([3]; cumulative over 4 days, 300 µmol kg^−1 s.c. daily x 4): 93%; nephrotoxicity (rats; rodent model, 2006b): virtually eliminated nephrotoxicity; iron excretion [4]: 450 µg Fe kg^−1; Bile/Urine (%): bile share of U excretion ([1]; single dose 150 µmol kg^−1 SC): 69%; Bile/Urine (%): urine share of U excretion ([1]; single dose 150 µmol kg^−1 SC): 31%; Reduction (%) of renal uranium vs control ([1]; single dose 150 µmol kg^−1 SC): 55%; % Administered Dose Excreted ([1]; single dose 150 µmol kg^−1 SC): 48.2%; Renal Conc. ([1]; single dose 150 µmol kg^−1 SC): 37 ± 16 ^b µg g^−1; Kidney U Conc. ([1]; single dose 150 µmol kg^−1 SC): 37 ± 16 ^b µg g^−1; Liver U Conc. ([1]; single dose 150 µmol kg^−1 SC): 1.6 ± 0.9 ^c µg g^−1; Lung U Conc. ([1]; single dose 150 µmol kg^−1 SC): 0.16 ± 0.13 µg/g; Spleen U Conc. ([1]; single dose 150 µmol kg^−1 SC): 0.20 ± 0.05 µg/g; Bone (femur) U Conc. ([1]; single dose 150 µmol kg^−1 SC): 2.1 ± 0.5 ^b µg g^−1; reduction of bone actinide content vs control ([1]; single dose 150 µmol kg^−1 s.c.): 42%; Bile/Urine (%): urine share of U excretion ([1]; single dose 300 µmol kg^−1 PO): 29%; Bile/Urine (%): bile share of U excretion ([1]; single dose 300 µmol kg^−1 PO, listed as C00009): 71%; Reduction (%) of renal uranium vs control ([1]; single dose 300 µmol kg^−1 PO): 57%; % Administered Dose Excreted ([1]; single dose 300 µmol kg^−1 PO): 43.5%; Renal Conc. ([1]; single dose 300 µmol kg^−1 PO): 36 ± 8 ^b µg g^−1; Kidney U Conc. ([1]; single dose 300 µmol kg^−1 PO): 36 ± 8 ^b µg g^−1; Liver U Conc. ([1]; single dose 300 µmol kg^−1 PO): 0.6 ± 0.2 ^c µg g^−1; Lung U Conc. ([1]; single dose 300 µmol kg^−1 PO): 0.10 ± 0.02 ^b µg g^−1; Spleen U Conc. ([1]; single dose 300 µmol kg^−1 PO): 0.13 ± 0.02 ^b µg g^−1; Bone (femur) U Conc. ([1]; single dose 300 µmol kg^−1 PO): 2.7 ± 1.2 µg/g; Bile/Urine (%): bile share of U excretion ([1]; single dose 300 µmol kg^−1 SC): 84%; Bile/Urine (%): urine share of U excretion ([1]; single dose 300 µmol kg^−1 SC): 16%; Reduction (%) of renal uranium vs control ([1]; single dose 300 µmol kg^−1 SC): 66%; % Administered Dose Excreted ([1]; single dose 300 µmol kg^−1 SC): ~52%; % Administered Dose Excreted ([1]; single dose 300 µmol kg^−1 SC, listed as C00009): 51.5%; Renal Conc. ([1]; single dose 300 µmol kg^−1 SC): 29 ± 6 ^b µg g^−1; Kidney U Conc. ([1]; single dose 300 µmol kg^−1 SC): 29 ± 6 ^b µg g^−1; Liver U Conc. ([1]; single dose 300 µmol kg^−1 SC): 0.9 ± 0.2 ^c µg g^−1; Lung U Conc. ([1]; single dose 300 µmol kg^−1 SC): 0.13 ± 0.02 µg/g; Spleen U Conc. ([1]; single dose 300 µmol kg^−1 SC): 0.18 ± 0.04 µg/g; Bone (femur) U Conc. ([1]; single dose 300 µmol kg^−1 SC): 1.9 ± 0.5 ^b µg g^−1; reduction of bone actinide content vs control [1, 5]: 48%
